14 compounds from ChEMBL document CHEMBL3826888, “New naphthalene derivatives and isoquinoline alkaloids from Ancistrocladus cochinchinensis with their anti-proliferative activity on human cancer cells” (Bioorg Med Chem Lett, 2016) can be followed below.

Values after ≈ are worked out from the molar mass of the structure shown.

Usually EC50 stands for the concentration that produces a half-maximal response. Low values mean a more potent agent, high ones a less potent agent. The IC50 is the concentration at which inhibition is half-maximal.

Test [1] deals with SK-MEL-2. Briefly: Antiproliferative activity against human SK-MEL-2 cells assessed as cell death at 20 ug/ml after 3 days by sulforhodamine B assay relative to control. In kind it is functional. Summed up:
(§1)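 Human cancer cell lines HL-60 (promyelocytic leukemia), LU-1 (lung carcinoma) and SK-MEL-2 (melanoma) were screened by sulforhodamine B assay, with each sample at a single concentration of 20 µg/mL. The read-out was percentage cell death; samples giving over 50% death went on to dose-response testing. Ellipticine was the positive control throughout.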

For test [2], the system named is Lu1. The test can be described thus: Antiproliferative activity against human Lu1 cells assessed as cell death at 20 ug/ml after 3 days by sulforhodamine B assay relative to control. In kind it is functional. Summed up:
as §1
(The SRB assay estimates cell density from bound dye.)

Test [3] is described as follows: Antiproliferative activity against human HL60 cells assessed as cell death at 20 ug/ml after 3 days by sulforhodamine B assay relative to control. In kind it is functional, HL-60. Summed up:
as §1

The test system of test [4] is Trypanosoma brucei brucei. The test can be described thus: Antitrypanosomal activity against Trypanosoma brucei brucei TC221. In kind it is functional, organism-based.
The test system of test [5] is SK-MEL-2. Briefly: Antiproliferative activity against human SK-MEL-2 cells after 3 days by sulforhodamine B assay relative to control. The conditions noted are these: SK-MEL-2, 72 h. In kind it is functional, cell-based. A digest of the protocol: (§2)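 SRB cell-proliferation assay on human cancer cell lines. Each sample was first screened at a single concentration of 20 µg/mL. Samples causing over 50% cell death then went to a dose-dependent study to derive IC50 in µg/mL. Ellipticine served as positive control throughout.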

Test [6] deals with Lu1. Briefly: Antiproliferative activity against human Lu1 cells after 3 days by sulforhodamine B assay relative to control. It counts as functional, cell-based. The conditions noted are these: Lu1, 72 h. Summed up:
as §2

The nature of test [7]: Antiproliferative activity against human HL60 cells after 3 days by sulforhodamine B assay relative to control. In kind it is functional, cell-based. The conditions noted are these: HL-60, 72 h. Summed up: as §2
In test [8] the test system is Plasmodium falciparum. Briefly: Antiparasitic activity against Plasmodium falciparum NF54 after 48 hrs by [3H]-hypoxanthine incorporation assay. It counts as functional, organism-based.
Test [9] relates to Plasmodium falciparum. Briefly: Antiparasitic activity against Plasmodium falciparum K1. It counts as functional, organism-based.

For `COc1cc(O)ccc1O[C@@H]1O[C@H](COC(=O)c2cc(OC)c(O)c(OC)c2)[C@@H](O)[C@H](O)[C@H]1O`, the Activity in test [1], in [2] and in test [3] was less than 50% each time.
Consider `COc1cc([C@H]2OC[C@H]3[C@@H]2CO[C@H]3c2cc(OC)c(O[C@@H]3O[C@H](CO)[C@@H](O)[C@H](O)[C@H]3O)c(OC)c2)cc(OC)c1O`, for which the Activity in [1], in test [2] and in [3] was less than 50% throughout.
`COc1cc(C)cc2ccc(-c3ccc4c(c3O)[C@@H](C)N[C@H](C)C4)c(O)c12` returned an EC50 in test [4] of 2600 nM.
As to `COc1cc(O[C@@H]2O[C@H](CO)[C@@H](O)[C@H](O)[C@H]2O)cc2cc(CO)nc(C)c12`, the Activity in test [1], in [2] and in test [3] was less than 50% each time.
Turning to `COc1cc(O)cc2cc(CO)nc(C)c12`, the Activity in [1], in test [2] and in test [3] was less than 50% throughout.
With `COc1cc(O)c(-c2c(C)cc(OC)c3c(OC)cccc23)c2c1[C@@H](C)N[C@@H](C)C2`, the IC50 in test [5] came to 6.8 µg/mL (≈ 16.7 µM); in [6], 6.5 µg/mL (≈ 16 µM); in test [7], 5 µg/mL (≈ 12.3 µM). The Activity in test [1], in [2] and in test [3] was greater than 50% in each case.
In test [8], `COc1cccc2c(-c3ccc4c(c3O)[C@@H](C)N[C@H](C)C4)c(C)c(-c3c(C)c(-c4ccc5c(c4O)[C@@H](C)N[C@H](C)C5)c4cccc(OC)c4c3O)c(O)c12` yielded an IC50 of 1.4 nM.
In the case of `Cc1cc(O)c2c(c1)[C@H](O[C@@H]1O[C@H](CO[C@@H]3O[C@H](CO)[C@@H](O)[C@H](O)[C@H]3O)[C@@H](O)[C@H](O)[C@H]1O)CCC2=O`, the Activity in test [1], in test [2] and in test [3] was less than 50% throughout.
As to `Cc1cc(O[C@@H]2O[C@H](CO[C@@H]3OC[C@](O)(CO)[C@H]3O)[C@@H](O)[C@H](O)[C@H]2O)c2c(O)cccc2c1`, the Activity in test [1], in test [2] and in [3] was less than 50% each time.
In test [9] (Plasmodium falciparum, K1), `COc1cc(O)c(-c2c(C)cc(O)c3c(OC)cccc23)c2c1[C@@H](C)N(C)[C@@H](C)C2` had an IC50 of 80 nM.
`COc1cc(O)c2c(c1-c1c(C)cc(OC)c3c(OC)cccc13)C[C@H](C)N[C@H]2C` (stereo in doubt; form 1) registered an IC50 in [9] of 70 nM.
The same measure, in the same setting: then `COc1cc(O)c2c(c1-c1c(C)cc(OC)c3c(OC)cccc13)C[C@H](C)N[C@H]2C` (stereo in doubt; form 2), with 30 nM.
In test [4], `COc1cccc2c(-c3ccc4c(c3O)[C@@H](C)N[C@H](C)C4)c(C)cc(OC)c12` [DIONCOPHYLLINE A] displayed a half-maximal effective concentration (EC50) of 3400 nM.
In test [4], `COc1cc(C)c(-c2ccc(O)c3c2C[C@@H](C)N[C@@H]3C)c2cccc(O)c12` [DIONCOPHYLLINE C] had an EC50 of 4200 nM.
